Screening results deposited in PubChem by several laboratories.
SMARCA2 activ – SMARCA2 function activation, primary screen. AID 652017. 370,000 compounds, 1% hits. activation, % at 9.1 µM. MG213 cells, MMTV-luciferase reporter, dexamethasone, overnight; in the data active means activation above about 7.8%;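 further: 0% = vehicle wells and 100% = reference activator wells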
MC4R barr agon – activates human MC4R beta-arrestin recruitment; P32245; U2OS MC4R beta-arrestin complementation, luminescence; percent of melanotan II response, DMSO zero; activation, % at 8.9 µM; 360,000 compounds, 0.98% hits;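 active means activation above a per-plate cutoff, the mean activation of sample wells on that plate plus 3 SD, cut at about 8% in these data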
Target sequence (P32245 whole entry, looked up): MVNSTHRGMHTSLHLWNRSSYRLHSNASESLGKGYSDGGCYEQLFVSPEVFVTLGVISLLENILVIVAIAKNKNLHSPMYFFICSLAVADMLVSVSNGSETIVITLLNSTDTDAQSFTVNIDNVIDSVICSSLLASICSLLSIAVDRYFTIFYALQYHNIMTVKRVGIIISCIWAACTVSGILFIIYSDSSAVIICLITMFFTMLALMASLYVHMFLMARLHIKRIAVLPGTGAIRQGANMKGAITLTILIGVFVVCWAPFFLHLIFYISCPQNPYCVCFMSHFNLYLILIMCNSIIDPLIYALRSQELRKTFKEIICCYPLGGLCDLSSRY
MC4R antagonist – blocks human MC4R cAMP signaling; P32245; MC4R-expressing cells, MTII-stimulated cAMP, LANCE TR-FRET; inhibition, % at 6.5 µM; 360,000 compounds, 0.48% hits; AID 540295;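 active means inhibition above its plate's cutoff, the mean of tested wells on that plate plus 3 SD, cut at about 29% in these data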;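 further: 0% = Melanotan II alone and 100% = Melanotan II plus saturating MCL0020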
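Test system: U2OS cells stably expressing human melanocortin 4 receptor (MC4R); also added: Melanotan II challenge; compound: 6.5 µM single dose; timing: 30-min compound preincubation, 1-h Melanotan II challenge, 1-h detection, room temperature; signal: Eu-cAMP/anti-cAMP TR-FRET, emission 671 nm; repeats: one well per compound, no replicates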
CFTR F508del cor – correctors of CFTR F508del function in bronchial epithelial cells; CFBE cells, YFP halide quenching; stimulated with forskolin plus potentiator P3; % fluorescence drop versus neutral controls; activity (quench increase), % at 7.58 µM; 350,000 compounds, 0.36% hits; AID 720511;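 active means mean added fluorescence quench of at least 8% versus neutral control, with both replicates also reaching 8%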;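 further: cells transiently co-express mutant CFTR-F508del with the halide-sensitive YFP; corrector assay measuring rescue of mutant channel to the surface after 24 h compound exposure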
* marks the source's active call; other numbers are inactive results; / = no result given. Compounds with a hit are over-represented: about 2.1% of the library has one in this group of screens.

SMILES | SMARCA2 activ | MC4R barr agon | MC4R antagonist | CFTR F508del cor
COc1ccc(NC(=O)N(C)C[C@@H]2Oc3c(NS(=O)(=O)c4ccc(OC)cc4)cccc3C(=O)N([C@@H](C)CO)C[C@H]2C)cc1 | / | / | / | -3.8
CC1(C)CCN2CCC(C)(C)c3c(O)ccc1c32 | -4.0 | 6.0 | 2.8 | 37.9*
O=C(Nc1ccc(F)cc1)N[C@H]1CC[C@H](CC(=O)N2CCOCC2)O[C@H]1CO | / | / | / | -1.5
CC(=O)c1c(C)[nH]c(C(=O)OCC(=O)NCc2ccc(Cl)cc2)c1C | -2.4 | 1.0 | 4.6 | 11.6*
C[C@@H]1CCCCO[C@@H](CN(C)S(=O)(=O)c2cn(C)cn2)[C@@H](C)CN([C@H](C)CO)C(=O)c2cc(NC(=O)Nc3ccc(F)cc3)ccc2O1 | / | / | / | -0.6
CCNC(=O)[C@@H]1[C@@H](CO)[C@@H]2Cn3c(ccc(/C=C/c4ccccc4)c3=O)[C@@H]2N1C(=O)C1CC1 | / | / | / | -2.2
COc1ccc2nc3ccccc3nc2c1NC(=O)c1ccc(Cl)cc1 | -0.9 | 9.1* | -0.5 | /
CCN(Cc1cn(Cc2ccccc2)nn1)S(=O)(=O)c1ccc(F)cc1Br | -4.4 | / | / | /
Nc1c(S(=O)(=O)c2cccs2)c2nc3ccccc3nc2n1/N=C/c1cccc(O)c1 | -0.6 | 8.4* | 16.9 | /
CCOc1ccc(Nc2nc(N)nc(CCl)n2)cc1 | -10.8 | 12.0* | 10.6 | -2.1
Cc1ccccc1Cn1ccc(NC(=O)c2nc3ncccn3n2)n1 | 2.7 | 1.1 | 4.0 | /
COc1ccc(S(=O)(=O)Nc2ccc3c(c2)C(=O)N([C@@H](C)CO)C[C@@H](C)[C@H](CN(C)Cc2ccc(Oc4ccccc4)cc2)O3)cc1 | / | / | / | 10.5*
COc1ccc(CCn2c(C)cc(C(=O)CSc3nnnn3-c3ccccc3)c2C)cc1 | 0.1 | 8.7* | -18.9 | /
Cc1noc(C)c1NC(=O)Nc1ccc2c(c1)C(=O)N(C)[C@H]1CC[C@H](CC(=O)N(C)C)O[C@H]1CO2 | / | / | / | 2.1
CCc1ccc(OCc2n[nH]c(=S)n2C(C)CCCC(C)C)cc1 (configuration not stated) | 1.9 | -1.2 | 1.3 | 17.0*
CCN1C(=O)c2cccc3c(S(=O)(=O)N(C(C)=O)c4ccc(OC(C)=O)cc4)ccc1c23 | 0.1 | -1.9 | -23.4 | 15.6*
C/C(=N/NC(=O)CNC(=O)c1ccccc1F)c1ccc2c(c1)CCCC2 | -3.0 | 0.1 | 8.2 | 1.9
CCN(CC)C(=O)C1=C(C)N(Cc2ccc(F)cc2)C(=O)C(CC(=O)NCc2cccs2)C1 (configuration not stated) | 1.7 | 0.2 | 7.7 | 0.5
Cc1cc(C)cc(OCC(=O)Nc2ccc(N3CCCCC3)cc2)c1 | -1.6 | 8.8* | 5.5 | -0.3
Cc1noc(C)c1NC(=O)Nc1ccc2c(c1)C(=O)N([C@H](C)CO)C[C@H](C)[C@@H](CN(C)S(=O)(=O)c1c(C)noc1C)OCCCC[C@H](C)O2 | / | / | / | 1.5
O=C(NCCc1ccc(Cl)cc1)C1CCC(CNc2nc(=S)[nH]c3ccccc23)CC1 (configuration not stated) | -0.1 | 16.5* | 6.8 | -4.6
Cc1nnc(SCC(=O)Nc2cc(C(N)=O)cc(C(N)=O)c2)n1-c1ccccc1 | -1.8 | 0.7 | -1.4 | 1.0
Cc1ccc(OCC(=O)Nc2ccc(CN3CCCCC3)cc2)c(C)c1 | 0.6 | 0.1 | -2.7 | 8.3*
CCCN(C)C[C@@H]1OCCCC[C@@H](C)Oc2ccc(NC(=O)CCC(F)(F)F)cc2C(=O)N([C@H](C)CO)C[C@@H]1C | / | / | / | -0.8
C=CCn1c(SCc2c(C)noc2C)nc2sc(C)c(C)c2c1=O | -2.6 | 1.9 | 0.5 | /
SMILES | SMARCA2 activ | MC4R barr agon | MC4R antagonist | CFTR F508del cor
C[C@H]1CN([C@@H](C)CO)C(=O)c2cc(/C=C/c3ccccc3)cnc2O[C@@H]1CN(C)Cc1ccccc1 | / | / | / | -1.3
C#CC(=O)N(c1cccc(OC)c1)C(C(=O)NC1CCCC1)c1cccs1 (configuration not stated) | -11.5 | 7.9 | 34.7* | -10.4
COc1ccccc1NC1=C(NC(C)=O)C(=O)c2ccccc2C1=O | -1.5 | -1.9 | -22.8 | 8.2*
O=C(Nc1cnn(Cc2ccc(F)cc2)c1)c1cc(-c2cccs2)on1 | / | 13.3* | -0.8 | -2.3
CC(O)(CS(=O)(=O)Cc1ccc(Cl)cc1)C(=O)Nc1cccc(C(F)(F)F)c1 (configuration not stated) | / | 11.4* | 11.5 | 1.9
Cc1cccc2c(=O)n3c(cc12)-c1[nH]c2ccccc2c1CC3 | 5.8 | 8.0 | 17.4 | 1.5
COc1ccc(S(=O)(=O)N2CC[C@@H]3[C@@H](CO)Nc4ccc(C5=CCCCC5)cc4[C@@H]32)cc1 | / | / | / | 9.0*
COc1ccc(S(=O)(=O)Nc2ccc3c(c2)C(=O)N([C@H](C)CO)C[C@@H](C)[C@@H](CN(C)Cc2ccc(Cl)c(Cl)c2)O3)cc1 | / | / | / | 13.1*
